# Laboratory results published in paper PMC4824049 (Bioorganic & medicinal chemistry, 2015).
# “Also recorded” adds a separate entry of the source.
# Legend:
# C3H mammary carcinoma = assay: Growth inhibition of C3H mammary carcinoma in CDF1 mice; type: in vivo; conditions: 20 mg/kg i.p., 5 daily treatments
# cathepsin L [1] = molecular target: T1, cathepsin L (Homo sapiens, UniProt P07711); assay: Cathepsin L reaction progress curves / reversibility; type: biochemical; conditions: separate experiments, Supplementary data
# T1 sequence (P07711 114-288 limits assumed): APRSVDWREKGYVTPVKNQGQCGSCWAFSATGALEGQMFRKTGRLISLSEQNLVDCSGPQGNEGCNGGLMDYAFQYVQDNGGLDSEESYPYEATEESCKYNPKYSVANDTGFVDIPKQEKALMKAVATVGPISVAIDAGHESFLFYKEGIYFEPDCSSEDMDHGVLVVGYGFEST
# T1 sequence (P07711 292-333 limits assumed): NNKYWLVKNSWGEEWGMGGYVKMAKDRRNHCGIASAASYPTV
# Outline: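 No pre-incubation. Test compound at final 10, 5, 1, 0.5, 0.1, 0.01 and 0.005 µM was mixed with Z-FR-AMC (final 10 µM), and the reaction was started by adding cathepsin L in assay buffer. AMC fluorescence (ex 355/em 460 nm) was read every 30 s for 50 min.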
# [2] = tested on: MDA-MB-231 breast cancer cells; assay: MDA-MB-231 cell migration assay; type: cell-based, human; conditions: 25 μM
# Outline: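 MDA-MB-231 cells (DMEM, 10% FBS, gentamycin) were trypsinised at 80% confluence and counted. Each insert (8 µm pores, no Matrigel) received 50,000 cells in DMEM with 2% DMSO and test compound at 25 or 10 µM; the lower chamber held DMEM with 10% FBS as chemoattractant. E-64 served as positive control. After 24 h at 37 °C and 5% CO2, migrated cells were methanol-fixed and Diff-stained. Values were normalised to 2% DMSO vehicle, in triplicate.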
# HUVECs = assay: Cytotoxicity assay; type: cell-based, human; conditions: normal primary cells
# Outline: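 Pooled-donor HUVECs were grown on collagen-1-coated flasks in M200 with gentamycin, amphotericin B and low-serum growth supplement at 37 °C and 5% CO2, used at passage 5 or lower. Cells were seeded at 9,000/well for 24 h, then given ten-fold serial dilutions of test compound for 48 h. Plates were TCA-fixed and stained with 0.4% SRB for 30 min. Absorbance was read at 540 nm, normalised to 630 nm. GI50 came from at least two replicates, averaged over at least three experiments.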
# Human liver Cathepsin B = Human liver Cathepsin B (Homo sapiens, UniProt P07858); assay: Cathepsin B inhibition assay; type: biochemical
# Outline: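 Human liver cathepsin B was pre-incubated with the test compound for 5 min at 37 °C, then Z-RR-AMC was added. Fluorescence (ex 355/em 460 nm) was read over 5 min at 37 °C. IC50 was fitted from triplicate experiments.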
# human liver cathepsin L = human liver cathepsin L (Homo sapiens, UniProt P07711); assay: Cathepsin L inhibition assay; type: biochemical; conditions: tested up to 10,000 nM
# human liver cathepsin L, sequence (P07711 114-288 limits assumed): as the sequence (P07711 114-288 limits assumed) above
# human liver cathepsin L, sequence (P07711 292-333 limits assumed): as the sequence (P07711 292-333 limits assumed) above
# [3] = E/Z isomerization in solution followed by 1H NMR; type: physicochemical; conditions: acetone, one week; isolated as Z isomer
# cathepsin L [4] = molecular target: T1, cathepsin L; conditions: cited from earlier work
smiles,measurement,setting,value
"NC(=S)N/N=C(\c1ccccc1)c1cccc(C(=O)c2ccccc2)c1 [Compound 1, 3-Benzoylbenzophenone thiosemicarbazone]",tumor growth delay (in words),C3H mammary carcinoma; C3H mammary carcinoma in CDF1 mice,"showed efficacy in tumor growth delay; also recorded: modest, statistically relevant efficacy in tumor growth delay; also recorded: delayed growth in vivo"
same,tolerability in mouse model,C3H mammary carcinoma; CDF1 mice bearing C3H mammary carcinoma,well-tolerated
same,reversibility of cathepsin L inhibition,cathepsin L [1],slowly reversible
same,increase in inhibition of migration compared with positive control E-64,[2],greater than 2 fold
same,cytotoxicity toward HUVECs (in words),HUVECs,low cytotoxicity; also recorded: very low cytotoxicity
"NC(=S)N/N=C(\c1ccc(F)cc1)c1cccc(C(=O)c2ccc(F)cc2)c1 [Compound 8, 1,3-Bis(4-fluorobenzoyl)benzene thiosemicarbazone]",cytotoxicity toward HUVECs (in words),HUVECs,low cytotoxicity; also recorded: very low cytotoxicity
"NC(=S)N/N=C(\c1ccc(Br)cc1)c1cccc(/C(=N/NC(N)=S)c2ccc(Br)cc2)c1 [Compound 10, 1,3-Bis(4-bromobenzoyl)benzene bis-thiosemicarbazone]",activity against cathepsin B (in words),Human liver Cathepsin B,inactive
same,activity against cathepsin L (in words),human liver cathepsin L,no activity
"CC(C)Oc1ccc(C(=O)c2cccc(/C(=N/NC(N)=S)c3ccc(OC(C)C)cc3)c2)cc1 [Compound 14, 1,3-Bis(4-isopropoxybenzoyl)benzene thiosemicarbazone]",activity against cathepsin L (in words),human liver cathepsin L,inactive
"NC(=S)N/N=C(\c1cccc(O)c1)c1cc(Br)cc(C(=O)c2cccc(O)c2)c1 [Compound 31, 1,3-Bis(3-hydroxybenzoyl)-5-bromobenzene thiosemicarbazone]",cytotoxicity toward HUVECs (in words),HUVECs,very low cytotoxicity
"NC(=S)N/N=C(\c1cc(Br)cc(C(=O)c2ccccc2F)c1)c1ccccc1F [Compound 32, 1,3-Bis(2-fluorobenzoyl)-5-bromobenzene thiosemicarbazone]",isomerization on standing in solution,[3],did not isomerize
same,reversibility of cathepsin L inhibition,cathepsin L [1],slowly reversible
same,cytotoxicity toward HUVECs (in words),HUVECs,low cytotoxicity; also recorded: very low cytotoxicity
"NC(=S)NN=C(c1cccc(O)c1)c1cccc(Br)c1 [X, (3-bromo-3′-hydroxybenzophenone) thiosemicarbazone]",kinetic analysis of cathepsin L inhibition,cathepsin L [4],time-dependent and slowly reversible
